Bioassay records as filed in PubChem.
The list is not random: actives were taken first. Their share in the collection is about 3.1%.
KCNQ1 block = inhibitors of human KCNQ1 potassium channel | CHO-K1 KCNQ1, FluxOR thallium flux fluorescence; active compounds read high | B-score at 10 µM | P51787 | 1.3% of 310,000 active;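 active means compounds whose thallium flux B-score, printed positive for inhibition, exceeds three library SD while starting fluorescence stays within three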;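 further: channel opened by potassium depolarization with thallium stimulus after 20 min compound exposure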
KCNK9 inh = human KCNK9 channel inhibition; Q9NPC2; HEK293 KCNK9, FluxOR thallium flux fluorescence; active compounds read low; B-score at 10 µM; 1.2% of 310,000 active;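 active means ratio B-score over 3 SD below the library mean, with starting fluorescence within 5 SD of its mean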;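 further: negative B-score means less thallium flux so channel inhibition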
KCNK3 inh = human KCNK3 channel inhibition, primary screen | O14649 | CHO-KCNK3 thallium flux, FluxOR fluorescence; active compounds read low | B-score at 10 µM | 0.84% of 340,000 active;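 active means B-score under library mean minus 4 SD, starting fluorescence ratio at most library mean plus 5 SD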;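 further: more negative B-score means stronger inhibition of thallium flux through KCNK3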
KCNQ1 act = human KCNQ1 channel potentiation or activation; 0.35% of 310,000 active; B-score at 10 µM; CHO-K1 KCNQ1, thallium flux FluxOR fluorescence; active compounds read high; P51787;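 active means fluorescence ratio B-score, a plate-corrected score, at least three library SD, with initial intensity B-score within 5 SD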
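Doses: Single concentration per compound, DMSO matched to controls | Test system: KCNQ1-transfected CHO-K1 cells | Timing: 90 min dye loading and 20 min compound exposure, both at room temperature | Measured by: Kinetic FluxOR thallium fluorescence, 10-s 1-Hz baseline, 110-s post-stimulus read | Medium: Assay buffer with matched DMSO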
hERG rescue = shields human hERG channel from block by proarrhythmic agents. Q12809. CHO-hERG, FluxOR thallium flux, dofetilide IC70 present. activation (rescue from dofetilide block), less the hit threshold, % at 10 µM. 0.51% of 310,000 active. AID 1511;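 active means activation above the mean of controls blocked by dofetilide plus 5 SD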;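 further: thallium influx through hERG after potassium depolarization seen as dye fluorescence rise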
Target sequence (Q12809 whole entry, looked up): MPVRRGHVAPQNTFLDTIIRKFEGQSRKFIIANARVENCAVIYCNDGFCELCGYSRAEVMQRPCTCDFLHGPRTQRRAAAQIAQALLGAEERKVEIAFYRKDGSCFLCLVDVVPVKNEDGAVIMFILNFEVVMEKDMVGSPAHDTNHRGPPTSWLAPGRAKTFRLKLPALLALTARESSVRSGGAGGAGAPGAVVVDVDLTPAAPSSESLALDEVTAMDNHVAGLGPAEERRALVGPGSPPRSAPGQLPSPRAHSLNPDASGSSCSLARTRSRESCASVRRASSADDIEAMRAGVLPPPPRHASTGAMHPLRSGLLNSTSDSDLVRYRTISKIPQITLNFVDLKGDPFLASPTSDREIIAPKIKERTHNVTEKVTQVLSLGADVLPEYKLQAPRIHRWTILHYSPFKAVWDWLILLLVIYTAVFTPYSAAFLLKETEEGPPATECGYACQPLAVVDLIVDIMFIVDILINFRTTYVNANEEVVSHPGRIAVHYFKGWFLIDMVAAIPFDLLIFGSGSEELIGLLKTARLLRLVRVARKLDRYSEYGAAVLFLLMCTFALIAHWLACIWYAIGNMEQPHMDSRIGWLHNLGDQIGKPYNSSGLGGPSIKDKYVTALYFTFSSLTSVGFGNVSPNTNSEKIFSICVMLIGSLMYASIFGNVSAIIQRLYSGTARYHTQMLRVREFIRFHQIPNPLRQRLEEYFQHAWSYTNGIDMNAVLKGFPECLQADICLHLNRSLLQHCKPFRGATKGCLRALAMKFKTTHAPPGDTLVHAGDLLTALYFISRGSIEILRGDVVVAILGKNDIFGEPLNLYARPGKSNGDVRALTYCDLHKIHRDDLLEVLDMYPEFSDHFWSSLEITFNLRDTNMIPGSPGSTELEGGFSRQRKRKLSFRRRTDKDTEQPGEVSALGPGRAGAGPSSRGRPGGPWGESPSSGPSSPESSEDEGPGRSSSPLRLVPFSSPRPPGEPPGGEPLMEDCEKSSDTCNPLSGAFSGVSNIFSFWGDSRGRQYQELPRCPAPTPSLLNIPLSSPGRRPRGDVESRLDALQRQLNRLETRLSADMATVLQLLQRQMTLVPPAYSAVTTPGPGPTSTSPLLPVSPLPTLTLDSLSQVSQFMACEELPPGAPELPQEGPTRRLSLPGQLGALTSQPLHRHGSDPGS
KCNK9 block conf = human KCNK9 inhibitor confirmation. shares compounds with KCNK9 inh. HEK293 KCNK9 cells, FluxOR thallium flux fluorescence. inhibition, % at 10 µM. 43% of 4,900 active. AID 492992;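 active means thallium signal inhibited by more than 5 SD of the compound-free buffer control wells, on both duplicate plates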;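 further: 0% = assay buffer control wells without compound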
Kir21 sel = mouse Kir2.1 off-target activity of KCNK9 modulators; shares compounds with KCNK9 inh; Kir2.1 cells, FluxOR thallium flux fluorescence; inhibition, % at 10 µM; 4% of 4,900 active; AID 492993;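 active means thallium signal drop more than 5 SD beyond the mean of the no-compound control wells, seen in both duplicate plates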;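 further: signal is fluorescence rise after thallium addition divided by baseline fluorescence; plate controls were assay buffer only for no effect and full block by chlorpromazine control for full effect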
HEK293 Tl ctr = non-induced cell nonspecific activity of KCNK9 modulators | 40% of 4,900 active | inhibition, % at 10 µM | non-induced KCNK9-HEK293, FluxOR thallium flux | shares compounds with KCNK9 inh | AID 492997;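 active means thallium signal drop beyond 5 SD of the untreated control mean, on both duplicate plates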;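 further: plate controls were buffer only IC0 wells for no effect and SID17386958 at its maximal inhibitory level for full effect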
The depositor's hits bear a star; i = inactive; x = no result given.

SMILES	KCNQ1 block	KCNK9 inh	KCNK3 inh	KCNQ1 act	hERG rescue	KCNK9 block conf	Kir21 sel	HEK293 Tl ctr
NC(=S)N=Nc1c(O)n(Cc2ccc(F)cc2)c2ccccc12	i	i	i	i	-8	x	x	x
COc1cccc(-c2cc(C(F)(F)F)n3nc(C(=O)N4CCCCC4c4cccnc4)cc3n2)c1 (stereo unspecified)	i	-8.1*	i	i	-11	42%*	i	i
Cc1cc(O)c(NC(=O)c2cc([N+](=O)[O-])ccc2Cl)cc1C	i	-14*	i	i	-17	62%*	i	i
CCN1CCN(c2ccc(S(=O)(=O)N3CCCCC3)cc2NC(=O)c2ccc(C)o2)CC1	i	i	i	i	-10	x	x	x
O=[N+]([O-])c1cc(S(=O)(=O)Nc2ccccc2)ccc1NCc1cccnc1	i	i	i	i	-7	x	x	x
COc1cc(NS(=O)(=O)c2ccc(NC(=S)NC(=O)c3sc4cc(F)ccc4c3Cl)cc2)nc(OC)n1	i	i	i	i	-21	x	x	x
O=C(CN1CCN(S(=O)(=O)N2CCOCC2)CC1)Nc1ccc(Cl)c(Cl)c1	i	i	i	i	-2	x	x	x
COc1ccc(-c2csc(NC(C)c3nc4cc(Cl)c(Cl)cc4n3CCOCCO)n2)cc1 (stereo unspecified)	i	-8.6*	i	i	-6	32%*	i	40%*
COc1ccc(C)cc1NC(=O)C(OC(=O)CNC(=O)c1ccc(Br)cc1)c1ccccc1 (stereo unspecified)	i	-10*	i	i	-7	36%*	i	38%*
O=C(NNC(=O)c1ccccc1O)c1ccc(Cl)cc1	i	i	i	i	-14	x	x	x
Cc1cccc(C)c1NC(=O)COC(=O)[C@@H]1CCCN1C(=O)c1cccs1	x	x	i	x	x	x	x	x
CCCCOc1ccc(C2C3CN(C(=O)OCC)CC=C3C(C#N)=C(N)C2(C#N)C#N)cc1OC (stereo unspecified)	i	i	i	i	-12	x	x	x
Cc1ccc(NC(=O)c2sccc2SCc2cccc(C(F)(F)F)c2)cc1	10*	-14*	i	i	-10	64%*	48%*	50%*
COc1ccc(CN2CCN(CCSc3ccc(C)cc3)CC2)c(OC)c1OC	i	i	i	i	-2	i	i	i
O=C(N/N=C/c1cccs1)c1cccc(NC(=O)c2ccccc2Cl)c1	i	-9.4*	i	i	-19	i	i	i
OCC1CCCCN1CCNCc1cn[nH]c1-c1cccc2ccccc12 (stereo unspecified)	i	i	i	i	-7	x	x	x
Cc1cccnc1Nc1nc(-c2ccccc2)cs1	i	i	i	i	-1	i	i	26%*
C=CCn1cccc(C(=O)Nc2ccc(F)cc2)c1=O	i	i	i	i	-6	x	x	x
COCCn1c(N)c(N(Cc2ccccc2)C(=O)CSCC(=O)Nc2ccc(C)cc2)c(=O)[nH]c1=O	i	i	i	i	-13	x	x	x
Cc1nn(CC(=O)Nc2ccc3c(c2)OCCO3)c(C)c1[N+](=O)[O-]	x	x	i	x	x	x	x	x
COc1ccc(NC(=O)CCNS(=O)(=O)c2cccc3nonc23)c(OC)c1	i	i	i	i	-4	x	x	x
CCOC(=O)c1oc2c(CN3CCN(C)CC3)c(O)c(CC)cc2c(=O)c1-c1nc2ccccc2s1	x	x	i	x	x	x	x	x
CCC(C)(C)n1nnnc1C(c1ccccn1)N1CCOCC1 (stereo unspecified)	i	i	i	i	-2	x	x	x
CC(C)Cn1c(N)c(C(=O)COC(=O)c2ccc(Cl)cc2)c(=O)n(C)c1=O	i	i	i	i	-14	x	x	x
Cc1cc2ccccn2c1C(=O)c1ccccc1Br	i	-8.3*	i	i	-8	i	i	i
SMILES	KCNQ1 block	KCNK9 inh	KCNK3 inh	KCNQ1 act	hERG rescue	KCNK9 block conf	Kir21 sel	HEK293 Tl ctr
O=C(CCC(=O)c1ccc(F)cc1)OCc1nnc(-c2ccc([N+](=O)[O-])cc2)o1	x	x	i	x	x	x	x	x
Cc1cccc(N(Cc2ccccc2)C(=O)c2cc(S(=O)(=O)N3CCOCC3)ccc2Cl)c1	i	i	i	i	-11	i	i	i
COc1ccc(-c2nc(SC)n(S(=O)(=O)c3ccccc3)n2)cc1	i	i	i	i	-4	x	x	x
CC(Sc1nccn1C)C(=O)Nc1ccccc1 (stereo unspecified)	i	i	i	i	-2	x	x	x
Cc1ccc(F)c([C@H]2[C@H]3C=CC[C@@H](C)[C@@H]3C(=O)N2Cc2ccccc2)c1	i	-8.6*	i	i	-26	52%*	i	60%*
CCOc1ccc(CCNC(=O)CSc2nnnn2C)cc1OCC	i	-13*	i	i	-8	i	i	i
COc1cccc(C(=O)NC(C)c2ccc(-c3ccccc3)cc2)c1OC (stereo unspecified)	i	i	i	i	-8	i	i	i
Cc1ccc2c(c1)N(C(=O)c1ccco1)C(C)(C)c1ssc(=S)c1-2	i	-8.3*	i	i	-1	38%*	i	30%*
CN(Cc1nc2ccccc2c(=O)[nH]1)C(=O)C1CC(=O)N(c2cccc3ccccc23)C1 (stereo unspecified)	x	x	i	x	x	x	x	x
Cc1ccc(C)c(NC(=O)c2oc(=O)c3ccccc3c2-c2ccccc2)c1	i	-15*	i	i	-9	64%*	i	44%*
Cc1ccccc1C(=NC(=O)c1ccccc1)c1ccccc1	i	-10*	i	i	-10	47%*	i	46%*
O=C(Nc1cccc(Cl)c1)C1=Cc2cc(Cl)ccc2OC1	i	i	i	i	-10	x	x	x
COc1cccc(NC(=O)CN(C)C(=O)c2cc(-c3ccccc3)nc3ccccc23)c1	i	i	i	i	-14	x	x	x
CCc1cccc(C)c1N(C(=O)Cn1c(COC)nc2ccccc21)C(C)COC (stereo unspecified)	i	-10*	i	i	-10	40%*	i	25%*
N#Cc1c(N2CCN(C(=O)c3ccccc3)CC2)nc(-c2ccccc2)c2c1CCCC2	i	i	i	i	-7	i	i	i
